Assay results reported in ChEMBL document CHEMBL3425464, “HM30181 Derivatives as Novel Potent and Selective Inhibitors of the Breast Cancer Resistance Protein (BCRP/ABCG2)” (J Med Chem, 2015).

Legend:
[1] = molecular target: T1, Broad substrate specificity ATP-binding cassette transporter ABCG2 (Homo sapiens, UniProt Q9UNQ0); assay: Inhibition of GFP-tagged human BCRP expressed in MDCK2 cells pre-incubated for 30 mins followed by Hoechst 33342 addition and further incubated for 120 mins by Hoechst 33342 accumulation assay; type: cell-based, MDCK-II
T1 sequence (Q9UNQ0 whole entry): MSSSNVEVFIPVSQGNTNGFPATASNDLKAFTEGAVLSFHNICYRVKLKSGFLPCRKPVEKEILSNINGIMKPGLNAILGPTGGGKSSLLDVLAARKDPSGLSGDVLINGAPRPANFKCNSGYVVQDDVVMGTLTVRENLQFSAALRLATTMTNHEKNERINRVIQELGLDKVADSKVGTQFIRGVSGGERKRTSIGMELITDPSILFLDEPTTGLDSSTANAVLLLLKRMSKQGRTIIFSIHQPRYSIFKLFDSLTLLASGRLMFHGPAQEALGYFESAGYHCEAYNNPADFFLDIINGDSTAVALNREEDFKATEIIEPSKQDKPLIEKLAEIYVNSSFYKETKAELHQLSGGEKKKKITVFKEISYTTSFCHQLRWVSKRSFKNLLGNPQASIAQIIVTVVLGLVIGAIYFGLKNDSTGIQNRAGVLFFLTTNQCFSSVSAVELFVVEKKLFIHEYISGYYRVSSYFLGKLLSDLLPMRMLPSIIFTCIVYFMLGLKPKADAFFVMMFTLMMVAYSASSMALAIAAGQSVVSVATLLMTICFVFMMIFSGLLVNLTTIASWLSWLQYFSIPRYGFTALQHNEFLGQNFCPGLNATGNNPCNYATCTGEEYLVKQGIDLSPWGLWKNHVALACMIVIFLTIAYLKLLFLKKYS
Procedure, shortened: (§1)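 MDCK II cells stably carrying human BCRP cDNA C-terminally fused to GFP are washed in KHB, pH 7.4. About 30,000 cells/well are preincubated 30 min at 37 °C with compound up to 10 μM (DMSO ≤0.1%, methanol ≤5% for poorly soluble compounds). Hoechst 33342 is added from a 10 μM solution, and fluorescence (ex 355/em 460) is read every 60 s for 120 min. The steady-state mean (100–109 min) is fitted to a four-parameter logistic curve.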

[2] = molecular target: ABCB1 (P-gp) (Homo sapiens, UniProt P08183); assay: Inhibition of ABCB1 in human A2780adr cells at 10 uM pre-incubated for 30 mins followed by calcein AM addition and further incubated for 60 mins by calcein AM assay; type: cell-based, A2780 ADR; details: probe calcein AM
[3] = molecular target: Multidrug resistance-associated protein 1 (Homo sapiens, UniProt P33527); assay: Inhibition of MRP1 in human H69AR cells at 10 uM pre-incubated for 30 mins followed by calcein AM addition and further incubated for 60 mins by calcein AM assay; details: 1 h
[4] = Solubility in DMSO; type: physicochemical
[5] = Intrinsic cytotoxicity against BCRP expressing MDCK2 cells assessed as reduction in cell viability after 72 hrs by MTT assay; type: ADME, cell-based, Canis lupus familiaris, MDCK-II; details: dog
Procedure, shortened: (§2)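 Cells are seeded at 3000/well and allowed to attach for 6 h at 37 °C, 5% CO2. They are then exposed to compound in medium, up to 100 μM final (DMSO ≤1.0%), for 72 h. Controls are medium alone (negative) and 10% DMSO (positive). MTT is added for 1 h, formazan is dissolved in DMSO, and absorbance is read at 570 nm minus 690 nm. Viability is expressed as % of the negative control, and GI50 comes from a variable-slope sigmoidal fit. n = 3, each in quadruplicate.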

[6] = Intrinsic cytotoxicity against wild type MDCK2 cells assessed as reduction in cell viability after 72 hrs by MTT assay; type: cell-based, Canis lupus familiaris, MDCK-II; details: dog; procedure, shortened: as §2
[7] = Ratio of GI50 for wild type MDCK2 cells by MTT assay to IC50 for GFP-tagged human BCRP expressed in MDCK2 cells by Hoechst 33342 accumulation assay; design: species or system MDCK-II
Procedure, shortened: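 Ratio of two values. […] Read at 570/690 nm as % of medium control; n = 3, each in quadruplicate. IC50 came from Hoechst 33342 accumulation in MDCK II BCRP-GFP cells: 2 h at 37 °C, steady-state fluorescence, four-parameter fit.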

[8] = molecular target: T2, BCRP (ABCG2) (Homo sapiens, UniProt Q9UNQ0); assay: Potency index, ratio of IC50 for Ko143 to IC50 for compound against GFP-tagged human BCRP expressed in MDCK2 cells by Hoechst 33342 accumulation assay; type: cell-based; details: MDCK2 cells expressing GFP-tagged human BCRP, probe Hoechst 33342, read-out: Ratio IC50
T2 sequence (Q9UNQ0 whole entry): T1 sequence (Q9UNQ0 whole entry)

[9] = Solubility in water; type: physicochemical; details: buffer
[10] = molecular target: T2, BCRP (ABCG2); assay: Inhibition of GFP-tagged human BCRP expressed in MDCK2 cells pre-incubated for 30 mins followed by Hoechst 33342 addition and further incubated for 120 mins by Hoechst 33342 accumulation assay relative to XR9577; type: cell-based, MDCK-II; details: MDCK2 cells expressing GFP-tagged human BCRP, probe Hoechst 33342, read-out: Imax
[11] = molecular target: T1, Broad substrate specificity ATP-binding cassette transporter ABCG2; assay: Inhibition of GFP-tagged human BCRP expressed in MDCK2 cells up to 10 uM pre-incubated for 30 mins followed by Hoechst 33342 addition and further incubated for 120 mins by Hoechst 33342 accumulation assay; type: cell-based; details: mdck-ii, 2 h; procedure, shortened: as §1
[12] = molecular target: ATP-dependent translocase ABCB1 (Homo sapiens, UniProt P08183); assay: Inhibition of ABCB1 in human A2780adr cells pre-incubated for 30 mins followed by calcein AM addition and further incubated for 60 mins by calcein AM assay; type: cell-based, A2780 ADR
[13] = molecular target: T1, Broad substrate specificity ATP-binding cassette transporter ABCG2; assay: Inhibition of human BCRP expressed in MDCK2 cells assessed as reversal of multidrug resistance by measuring increase in SN-38-induced cytotoxicity at 5 uM after 72 hrs by MTT assay; type: cell-based; details: mdck-ii
Procedure, shortened: (§3)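 MDCK II BCRP cells are seeded at 3000/well and allowed to attach for 6 h at 37 °C, 5% CO2. They are then exposed to SN-38 (up to 100 μM) alone or together with 3 μM or 5 μM modulator for 72 h. MDCK II wild-type cells given SN-38 serve as the comparison. MTT is added for 1 h, formazan is dissolved in DMSO, and absorbance is read at 570 nm with 690 nm background.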

[14] = molecular target: T1, Broad substrate specificity ATP-binding cassette transporter ABCG2; assay: Inhibition of human BCRP expressed in MDCK2 cells assessed as reversal of multidrug resistance by measuring increase in SN-38-induced cytotoxicity at 3 uM after 72 hrs by MTT assay; type: cell-based; details: mdck-ii; procedure, shortened: as §3

Sequence of Multidrug resistance-associated protein 1 (P33527 whole entry): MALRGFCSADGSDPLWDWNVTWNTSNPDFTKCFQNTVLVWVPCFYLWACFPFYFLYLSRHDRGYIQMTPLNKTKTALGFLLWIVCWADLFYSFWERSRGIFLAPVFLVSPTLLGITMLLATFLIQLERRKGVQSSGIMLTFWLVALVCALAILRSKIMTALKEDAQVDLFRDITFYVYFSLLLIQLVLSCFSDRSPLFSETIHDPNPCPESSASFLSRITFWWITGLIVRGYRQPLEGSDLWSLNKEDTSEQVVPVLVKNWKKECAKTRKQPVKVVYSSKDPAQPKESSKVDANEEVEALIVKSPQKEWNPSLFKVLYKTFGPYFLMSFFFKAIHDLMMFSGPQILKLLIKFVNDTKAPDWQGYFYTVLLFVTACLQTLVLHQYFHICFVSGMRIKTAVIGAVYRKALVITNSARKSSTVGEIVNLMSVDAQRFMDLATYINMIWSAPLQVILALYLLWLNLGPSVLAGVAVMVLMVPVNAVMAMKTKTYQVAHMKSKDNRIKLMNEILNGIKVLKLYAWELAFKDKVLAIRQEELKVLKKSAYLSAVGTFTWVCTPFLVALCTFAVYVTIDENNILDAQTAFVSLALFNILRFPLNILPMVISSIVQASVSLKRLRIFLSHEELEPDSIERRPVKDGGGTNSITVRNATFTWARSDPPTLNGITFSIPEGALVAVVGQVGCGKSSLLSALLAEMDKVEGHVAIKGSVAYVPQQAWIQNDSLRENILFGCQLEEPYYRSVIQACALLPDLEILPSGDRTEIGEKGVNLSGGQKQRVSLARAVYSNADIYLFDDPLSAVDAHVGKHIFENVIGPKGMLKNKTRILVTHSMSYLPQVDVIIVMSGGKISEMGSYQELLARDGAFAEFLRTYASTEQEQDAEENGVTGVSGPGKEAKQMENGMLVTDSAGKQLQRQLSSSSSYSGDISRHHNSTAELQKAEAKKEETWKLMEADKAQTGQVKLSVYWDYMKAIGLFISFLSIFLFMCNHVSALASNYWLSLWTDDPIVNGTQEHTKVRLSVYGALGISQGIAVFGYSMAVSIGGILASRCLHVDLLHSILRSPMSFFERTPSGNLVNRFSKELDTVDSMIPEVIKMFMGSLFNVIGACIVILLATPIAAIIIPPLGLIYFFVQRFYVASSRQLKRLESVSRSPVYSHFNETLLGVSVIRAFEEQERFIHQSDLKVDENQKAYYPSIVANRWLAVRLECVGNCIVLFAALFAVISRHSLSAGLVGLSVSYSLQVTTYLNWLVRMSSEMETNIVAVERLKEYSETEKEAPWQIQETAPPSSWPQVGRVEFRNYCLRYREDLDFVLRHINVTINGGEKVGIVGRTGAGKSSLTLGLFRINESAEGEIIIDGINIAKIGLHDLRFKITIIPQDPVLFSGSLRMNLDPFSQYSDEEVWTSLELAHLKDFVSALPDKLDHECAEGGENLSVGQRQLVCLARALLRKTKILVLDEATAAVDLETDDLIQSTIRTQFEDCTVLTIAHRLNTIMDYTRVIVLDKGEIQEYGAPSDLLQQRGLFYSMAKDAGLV
Sequence of ABCB1 (P-gp) (P08183 whole entry): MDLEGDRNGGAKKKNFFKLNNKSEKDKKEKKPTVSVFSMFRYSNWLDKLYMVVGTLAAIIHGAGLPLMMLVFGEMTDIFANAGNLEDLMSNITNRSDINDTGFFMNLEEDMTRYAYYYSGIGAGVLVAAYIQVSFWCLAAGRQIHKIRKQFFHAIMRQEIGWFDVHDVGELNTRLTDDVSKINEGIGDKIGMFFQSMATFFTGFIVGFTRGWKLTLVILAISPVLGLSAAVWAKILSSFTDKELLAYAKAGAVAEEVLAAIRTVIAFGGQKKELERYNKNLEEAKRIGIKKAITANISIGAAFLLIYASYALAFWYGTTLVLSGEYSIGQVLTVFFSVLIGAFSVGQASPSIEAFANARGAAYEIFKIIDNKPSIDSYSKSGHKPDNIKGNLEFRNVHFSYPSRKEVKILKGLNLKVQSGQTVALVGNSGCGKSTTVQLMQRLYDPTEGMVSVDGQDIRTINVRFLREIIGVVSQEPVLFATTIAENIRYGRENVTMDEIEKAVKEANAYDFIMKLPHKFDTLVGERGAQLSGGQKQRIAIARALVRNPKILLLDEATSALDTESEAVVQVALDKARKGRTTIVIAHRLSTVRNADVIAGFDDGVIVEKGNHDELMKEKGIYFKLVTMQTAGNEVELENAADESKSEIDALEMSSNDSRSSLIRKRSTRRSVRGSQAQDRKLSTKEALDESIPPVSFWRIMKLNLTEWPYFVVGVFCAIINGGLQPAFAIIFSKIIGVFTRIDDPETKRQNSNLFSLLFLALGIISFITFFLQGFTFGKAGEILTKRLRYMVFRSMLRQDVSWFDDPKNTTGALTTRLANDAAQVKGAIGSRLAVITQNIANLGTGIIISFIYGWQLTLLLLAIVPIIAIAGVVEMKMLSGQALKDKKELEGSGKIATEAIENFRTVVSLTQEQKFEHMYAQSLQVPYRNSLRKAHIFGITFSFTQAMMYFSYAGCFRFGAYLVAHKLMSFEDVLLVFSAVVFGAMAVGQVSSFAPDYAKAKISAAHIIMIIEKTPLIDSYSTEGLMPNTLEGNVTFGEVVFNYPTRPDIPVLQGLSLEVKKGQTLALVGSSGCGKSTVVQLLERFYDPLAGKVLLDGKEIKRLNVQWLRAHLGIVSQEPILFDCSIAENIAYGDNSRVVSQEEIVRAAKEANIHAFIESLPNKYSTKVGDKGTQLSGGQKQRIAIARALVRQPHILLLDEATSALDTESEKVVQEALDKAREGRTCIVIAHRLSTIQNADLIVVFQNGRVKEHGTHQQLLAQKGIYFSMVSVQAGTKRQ
Sequence of ATP-dependent translocase ABCB1 (P08183 whole entry): as above

| SMILES | IC50 [1] | inhibition at 1 h, 10 µM [2] | inhibition (INH) [3] | solubility [4] | GI50 at 72 h [5] | GI50 at 72 h [6] | Ratio [7] | selectivity ratio [8] | solubility [9] | Emax at 2 h [10] | inhibition (INH) [11] | IC50 [12] | inhibition (INH) [13] | inhibition (INH) [14] |
| --- | --- | --- | --- | --- | --- | --- | --- | --- | --- | --- | --- | --- | --- | --- |
| CCCc1ccc(C(=O)Nc2ccccc2-c2nnn(-c3ccc(OC)cc3)n2)cc1 | 79.4 nM | < 25% | Not Active | > 10 mM | 60900 nM | 77600 nM | 1000 | 2 | Insoluble | 91% |  |  |  |  |
| O=C(Nc1ccccc1C(=O)Nc1ccc(CCN2CCc3ccccc3C2)cc1)c1cnc2ccccc2c1 | 721 nM |  |  |  |  |  |  |  |  |  |  |  |  |  |
| COc1cccc(-n2nnc(-c3ccccc3NC(=O)c3ccc(C(F)(F)F)cc3)n2)c1 | 11200 nM | < 25% | Not Active | > 10 mM |  |  |  |  | Insoluble | 100% |  |  |  |  |
| CCCc1ccc(-n2nnc(-c3ccccc3NC(=O)c3ccc([N+](=O)[O-])cc3)n2)cc1 | 184 nM | < 25% | Not Active | > 10 mM |  |  |  |  | Insoluble | 63% |  |  |  |  |
| COc1ccc(-n2nnc(-c3ccccc3NC(=O)c3ccc([N+](=O)[O-])cc3)n2)cc1 | 118 nM | < 25% | Not Active | > 10 mM |  |  |  |  | Insoluble | 61% |  |  |  |  |
| O=C(Nc1ccccc1-c1nnn(-c2ccc(C(F)(F)F)cc2)n1)c1ccc([N+](=O)[O-])cc1 |  | < 25% | Not Active | > 10 mM |  |  |  |  | Insoluble |  | Not Active |  |  |  |
| COc1ccc(C(=O)Nc2ccccc2-c2nnn(-c3ccc(C(F)(F)F)cc3)n2)cc1OC | 269 nM | < 25% | Not Active | > 10 mM |  |  |  |  | Insoluble | 85% |  |  |  |  |
| COc1cccc(-n2nnc(-c3ccccc3NC(=O)c3ccc([N+](=O)[O-])cc3)n2)c1 | 78.9 nM | < 25% | Not Active | > 10 mM |  |  |  |  | Insoluble | 58% |  |  |  |  |
| CCCc1ccc(-n2nnc(-c3ccccc3NC(=O)c3ccc(C(F)(F)F)cc3)n2)cc1 |  | < 25% | Not Active | > 10 mM |  |  |  |  | Insoluble |  | Not Active |  |  |  |
| COc1ccc(C(=O)Nc2ccccc2-c2nnn(-c3ccccc3OC)n2)cc1 | 180 nM | ≥ 25% | Not Active | > 10 mM |  |  |  |  | Insoluble | 88% |  | 7730 nM |  |  |
| COc1ccccc1-n1nnc(-c2ccccc2NC(=O)c2ccc(C(F)(F)F)cc2)n1 | 451 nM | ≥ 25% | Not Active | > 10 mM |  |  |  |  | Insoluble | 100% |  | 11000 nM |  |  |
| Cc1ccc(-n2nnc(-c3ccccc3NC(=O)c3ccc([N+](=O)[O-])cc3)n2)cc1 | 100 nM | < 25% | Not Active | > 10 mM |  |  |  |  | Insoluble | 71% |  |  |  |  |
| CCCc1ccc(-n2nnc(-c3ccccc3NC(=O)c3ccc(OC)cc3)n2)cc1 | 64.2 nM | < 25% | Not Active | > 10 mM | 61800 nM | 63200 nM | 1000 | 2 | Insoluble | 88% |  |  |  |  |
| COc1ccccc1-n1nnc(-c2ccccc2NC(=O)c2ccc([N+](=O)[O-])cc2)n1 | 261 nM | < 25% | Not Active | > 10 mM |  |  |  |  | Insoluble | 102% |  |  |  |  |
| CCOc1ccc(-n2nnc(-c3ccccc3NC(=O)c3ccc(OC)c(OC)c3)n2)cc1 | 201 nM | ≥ 25% | Not Active | > 10 mM |  |  |  |  | Insoluble | 106% |  | 32800 nM |  |  |
| CCOc1ccc(-n2nnc(-c3ccccc3NC(=O)c3ccc([N+](=O)[O-])cc3)n2)cc1 |  | < 25% | Not Active | > 10 mM |  |  |  |  | Insoluble |  | Not Active |  |  |  |
| COc1ccc(C(=O)Nc2ccccc2-c2nnn(-c3ccc(C(F)(F)F)cc3)n2)cc1 | 73 nM | < 25% | Not Active | > 10 mM | 40200 nM | 34400 nM | 500 | 2 | Insoluble | 102% |  |  | Active | Active |
| CCOc1ccc(-n2nnc(-c3ccccc3NC(=O)c3ccc(C(F)(F)F)cc3)n2)cc1 |  | < 25% | Not Active | > 10 mM |  |  |  |  | Insoluble |  | Not Active |  |  |  |
| COc1ccc(-n2nnc(-c3ccccc3NC(=O)c3ccc(C(F)(F)F)cc3)n2)cc1 | 106 nM | < 25% | Not Active | > 10 mM |  |  |  |  | Insoluble | 93% |  |  |  |  |
| COc1ccc(-n2nnc(-c3ccccc3NC(=O)c3ccc(OC)c(OC)c3)n2)cc1 | 117 nM | ≥ 25% | Not Active | > 10 mM |  |  |  |  | Insoluble | 107% |  | 37200 nM |  |  |
| O=C(Nc1ccccc1-c1nnn(-c2ccc(C(F)(F)F)cc2)n1)c1ccc(C(F)(F)F)cc1 |  | < 25% | Not Active | > 10 mM |  |  |  |  | Insoluble |  | Not Active |  |  |  |
| Cc1ccc(-n2nnc(-c3ccccc3NC(=O)c3ccc(C(F)(F)F)cc3)n2)cc1 | 137 nM | < 25% | Not Active | > 10 mM |  |  |  |  | Insoluble | 65% |  |  |  |  |
